The source made the active and inactive calls. The calls are words filed in the database; no cut-off is given here.
How the values were obtained:
[1] = Cmax in Lewis rat at 2 mg/kg, po; format: ADME, organism-based; parameters: dose 2 mg/kg, route oral; settings: in vivo
Method in brief: (§1)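 Lewis rats, IV 3 mg/kg and PO 10 mg/kg unless otherwise stated (some at PO 5 mg/kg, IV 1 mg/kg, or IV 1/PO 2 mg/kg). At least two rats IV, three rats PO, averaged. Plasma t1/2 (h), AUC 0–∞ (μM·h), Vss (L/kg), clearance ((L/h)/kg), Cmax (μM), Tmax (h), oral bioavailability (%).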

[2] = Metabolic stability in rat liver microsome after 30 mins by LC/MS/MS analysis; format: ADME; settings: liver microsomes, read-out: Stability
Method in brief: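 Compound incubated 30 min with rat liver microsomes; percent parent remaining by LC/MS/MS.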

[3] = target: Acyl-CoA 6-desaturase (Rattus norvegicus) (UniProt Q9Z122); assay: Inhibition of delta6 desaturase in Sprague-Dawley rat liver microsome using cis,cis-9,12-octadecadienoic acid substrate at 10 uM
[4] = AUC (0 to infinity) in Lewis rat at 1 mg/kg, iv; format: ADME, organism-based; parameters: time infinity, dose 1 mg/kg, route intravenous; settings: plasma; method in brief: as §1
Rattus norvegicus [5] = assay: In vivo inhibition of SCD1 in Lewis rat liver microsome at 15 mg/kg, ip administered qd for 2 days; format: functional; settings: 48 h, route intraperitoneal
Method in brief: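 Lewis rats fed high-carbohydrate diet for one week, fasted 4 h, then dosed orally (0.1–1 mg/kg in 0.2% Tween 20/1% CMC; n = 4), killed 4 h later; ip arm 15 mg/kg once daily for two days. Liver microsomes prepared, SCD1 activity measured by tritiated water release from [9,10-3H]stearoyl-CoA. Mean ± SD of at least four rats.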

Acyl-CoA desaturase 1 = target: T1, Acyl-CoA desaturase 1 (Mus musculus, UniProt P13516); assay: Inhibition of SCD1 in ICR mouse liver microsome using [9,10 3H]- stearoyl-Coenzyme A substrate assessed as decreased production of tritiated water after 20 min by scintillation counting analysis
T1 sequence (P13516 whole entry): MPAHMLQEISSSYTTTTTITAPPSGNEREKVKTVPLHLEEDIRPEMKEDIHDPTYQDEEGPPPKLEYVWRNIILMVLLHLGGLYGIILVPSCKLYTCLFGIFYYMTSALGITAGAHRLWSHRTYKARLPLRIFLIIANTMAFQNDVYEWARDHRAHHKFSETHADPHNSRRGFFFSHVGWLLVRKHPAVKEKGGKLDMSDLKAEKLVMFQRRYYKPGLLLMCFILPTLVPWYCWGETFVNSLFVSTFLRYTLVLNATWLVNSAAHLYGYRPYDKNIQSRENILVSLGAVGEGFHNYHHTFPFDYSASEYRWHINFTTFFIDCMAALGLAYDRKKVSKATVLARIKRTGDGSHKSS

[6] = Tmax in Lewis rat at 2 mg/kg, po; format: ADME, organism-based; parameters: dose 2 mg/kg, route oral; settings: in vivo; method in brief: as §1
[7] = Volume of distribution at steady state in Lewis rat at 1 mg/kg, iv; format: ADME, organism-based; parameters: dose 1 mg/kg, route intravenous; settings: in vivo, read-out: Vdss; method in brief: as §1
[8] = Clearance in Lewis rat at 1 mg/kg, iv; format: ADME, organism-based; parameters: dose 1 mg/kg, route intravenous; settings: in vivo; method in brief: as §1
[9] = Oral bioavailability in Lewis rat at 2 mg/kg; format: ADME, organism-based; settings: in vivo; method in brief: as §1
[10] = target: Acyl-CoA (8-3)-desaturase (Rattus norvegicus) (UniProt Q920R3); assay: Inhibition of delta5 desaturase in Sprague-Dawley rat liver microsome at 10 uM; format: microsomes
[11] = Apparent permeability from apical to basolateral side in human Caco2 cells; format: ADME, cell-based; settings: Caco-2
Method in brief: (§2)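 Caco-2 monolayers; apparent permeability a-to-b and b-to-a reported in 10⁻⁶ cm/s.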

[12] = AUC (0 to infinity) in Lewis rat at 2 mg/kg, po; format: ADME, organism-based; parameters: time infinity, dose 2 mg/kg, route oral; settings: plasma; method in brief: as §1
[13] = Half life in Lewis rat at 1 mg/kg, iv; format: ADME, organism-based; parameters: dose 1 mg/kg, route intravenous; settings: in vivo; method in brief: as §1
[14] = Apparent permeability from basolateral to apical side in human Caco2 cells; format: ADME, cell-based; settings: Caco-2; method in brief: as §2
[15] = Cmax in Lewis rat at 10 mg/kg, po; format: ADME, organism-based; parameters: dose 10 mg/kg, route oral; settings: in vivo; method in brief: as §1
[16] = Tmax in Lewis rat at 10 mg/kg, po; format: ADME, organism-based; parameters: dose 10 mg/kg, route oral; settings: in vivo; method in brief: as §1
[17] = Clearance in Lewis rat at 3 mg/kg, iv; format: ADME, organism-based; parameters: dose 3 mg/kg, route intravenous; settings: in vivo; method in brief: as §1
[18] = Oral bioavailability in Lewis rat at 10 mg/kg; format: ADME, organism-based; settings: in vivo; method in brief: as §1
[19] = Half life in Lewis rat at 3 mg/kg, iv; format: ADME, organism-based; parameters: dose 3 mg/kg, route intravenous; settings: in vivo; method in brief: as §1
[20] = Volume of distribution at steady state in Lewis rat at 3 mg/kg, iv; format: ADME, organism-based; parameters: dose 3 mg/kg, route intravenous; settings: in vivo, read-out: Vdss; method in brief: as §1
Stearoyl-CoA desaturase = target: T2, Stearoyl-CoA desaturase (Homo sapiens, UniProt O00767); assay: Inhibition of SCD1 in human HepG2 cells using [14C]-stearate substrate assessed as decreased production of [14C]-oleic acid after 24 hrs; format: cell-based
T2 sequence (O00767 whole entry): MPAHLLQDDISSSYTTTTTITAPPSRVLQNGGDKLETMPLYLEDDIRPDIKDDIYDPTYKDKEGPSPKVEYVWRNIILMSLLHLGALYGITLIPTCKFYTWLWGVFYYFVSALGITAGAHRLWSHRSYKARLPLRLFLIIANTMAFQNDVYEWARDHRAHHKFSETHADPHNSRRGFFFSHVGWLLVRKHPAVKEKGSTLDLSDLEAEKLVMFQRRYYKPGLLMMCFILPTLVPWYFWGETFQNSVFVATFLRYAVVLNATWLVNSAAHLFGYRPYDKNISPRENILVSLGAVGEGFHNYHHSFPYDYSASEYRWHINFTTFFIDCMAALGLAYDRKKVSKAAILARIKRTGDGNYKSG

Rattus norvegicus [21] = assay: In vivo inhibition of SCD1 in Lewis rat liver microsome at 1 mg/kg, po after 4 hrs

Acyl-CoA 6-desaturase (Rattus norvegicus), sequence (Q9Z122 whole entry, looked up): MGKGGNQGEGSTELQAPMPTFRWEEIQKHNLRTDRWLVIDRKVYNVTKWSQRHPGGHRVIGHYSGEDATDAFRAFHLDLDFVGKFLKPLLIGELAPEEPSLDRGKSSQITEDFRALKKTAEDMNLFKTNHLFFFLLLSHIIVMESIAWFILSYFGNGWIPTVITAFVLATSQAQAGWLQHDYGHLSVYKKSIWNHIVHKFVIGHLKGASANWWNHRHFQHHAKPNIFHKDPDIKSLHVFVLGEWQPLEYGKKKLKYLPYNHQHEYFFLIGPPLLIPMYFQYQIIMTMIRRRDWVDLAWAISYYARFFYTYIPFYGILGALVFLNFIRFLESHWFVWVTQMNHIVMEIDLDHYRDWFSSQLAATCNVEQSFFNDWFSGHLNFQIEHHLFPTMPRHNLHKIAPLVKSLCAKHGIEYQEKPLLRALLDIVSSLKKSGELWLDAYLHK
Acyl-CoA (8-3)-desaturase (Rattus norvegicus), sequence (Q920R3 whole entry, looked up): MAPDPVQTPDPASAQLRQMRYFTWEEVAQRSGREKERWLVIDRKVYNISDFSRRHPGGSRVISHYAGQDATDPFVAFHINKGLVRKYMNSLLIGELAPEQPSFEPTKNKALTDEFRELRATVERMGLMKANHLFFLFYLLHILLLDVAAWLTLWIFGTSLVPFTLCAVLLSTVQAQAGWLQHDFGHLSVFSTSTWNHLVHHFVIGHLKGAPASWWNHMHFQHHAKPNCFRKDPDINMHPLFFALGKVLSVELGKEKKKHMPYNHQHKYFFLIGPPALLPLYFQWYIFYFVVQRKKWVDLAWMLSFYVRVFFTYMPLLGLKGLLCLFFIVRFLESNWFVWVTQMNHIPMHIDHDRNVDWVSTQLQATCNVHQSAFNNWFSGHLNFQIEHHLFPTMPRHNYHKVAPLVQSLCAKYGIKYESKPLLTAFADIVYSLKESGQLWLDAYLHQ

Structure (SMILES)	remaining at 0.5 h [2] [%]	inhibition [3]	inhibition in vivo at 15 mg/kg (Rattus norvegicus [5]) [%]	IC50 (Acyl-CoA desaturase 1) [µM]	inhibition [10]	Papp A→B [11] [nm/s]	Papp B→A [14] [nm/s]	further results
O=C(Nc1nc2ccccc2[nH]1)c1ccc(N2CCN(C(=O)c3ccccc3C(F)(F)F)CC2)nn1	92	inactive	< 30	0.011	inactive	250	230	Cmax [1]: 0.07 µM; AUC(0-inf) [4]: 1600 nM·h; Tmax [6]: 0.5 h; Vd [7]: 1.8 L/kg; clearance [8]: 1.3 L/h/kg; bioavailability [9]: 19%; AUC(0-inf) [12]: 600 nM·h; half-life [13]: 1.1 h
O=C(CNC(=O)c1ccc(N2CCN(C(=O)c3ccccc3C(F)(F)F)CC2)nn1)c1ccccc1	63	inactive	> 60	0.042	inactive	220	230	Cmax [15]: 1.9 µM; Tmax [16]: 3.3 h; clearance [17]: 0.28 L/h/kg; bioavailability [18]: 42%; half-life [19]: 1.8 h; Vd [20]: 0.7 L/kg
Cc1cc(C(=O)N2CCN(c3ccc(C(=O)NCCC4CC4)nn3)CC2)c(C(F)(F)F)o1	36	inactive	< 30	0.072	inactive	210	210	IC50 (Stearoyl-CoA desaturase): 0.062 µM
O=C(Nc1ccc(Cl)cc1)c1ccc(N2CCN(C(=O)c3ccccc3C(F)(F)F)CC2)nn1	65	inactive		0.007	inactive	20	20	inhibition (Rattus norvegicus [21]): Active

Reference: ChEMBL document CHEMBL2311383, “Discovery of piperazin-1-ylpyridazine-based potent and selective stearoyl-CoA desaturase-1 inhibitors for the treatment of obesity and metabolic syndrome” (J Med Chem, 2013)
